Active and inactive are the calls of the source. No cut-off for these calls is given here.
How the values were obtained:
[1] = Half life in Swiss albino mouse at 3 mg/kg, iv; assay type: ADME, organism-based; design: dose 3 mg/kg, route intravenous; settings: in vivo
Method in brief: (§1)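 Mouse PK after single intravenous or oral dose; n = 3 mice per time point. Parameters reported: T1/2, Cmax, AUClast, Vss and CL for iv; Tmax, Cmax, AUClast and %F for po. One iv formulation given is 7.5% v/v N-methyl pyrrolidone with 20% cremophor EL in water.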

[2] = Cmax in Swiss albino mouse at 3 mg/kg, iv; assay type: ADME, organism-based; design: dose 3 mg/kg, route intravenous; settings: in vivo; method in brief: as §1
[3] = AUClast in Swiss albino mouse at 3 mg/kg, iv; assay type: ADME, organism-based; design: time 0 - last, dose 3 mg/kg, route intravenous; settings: plasma; method in brief: as §1
[4] = Volume of distribution at steady state in Swiss albino mouse at 3 mg/kg, iv; assay type: ADME, organism-based; design: dose 3 mg/kg, route intravenous; settings: in vivo, read-out: Vdss; method in brief: as §1
[5] = Clearance in Swiss albino mouse at 3 mg/kg, iv; assay type: ADME, organism-based; design: dose 3 mg/kg, route intravenous; settings: in vivo; method in brief: as §1
[6] = Tmax in Swiss albino mouse at 3 mg/kg, po; assay type: ADME, organism-based; design: dose 3 mg/kg, route oral; settings: in vivo; method in brief: as §1
[7] = Cmax in Swiss albino mouse at 3 mg/kg, po; assay type: ADME, organism-based; design: dose 3 mg/kg, route oral; settings: in vivo; method in brief: as §1
[8] = AUClast in Swiss albino mouse at 3 mg/kg, po; assay type: ADME, organism-based; design: time 0 - last, dose 3 mg/kg, route oral; settings: plasma; method in brief: as §1
Mus musculus [9] = test: Oral bioavailability in Swiss albino mouse at 3 mg/kg; assay type: ADME, organism-based; settings: in vivo; method in brief: as §1
[10] = Half life in Swiss albino mouse at 1 mg/kg, iv; assay type: ADME, organism-based; design: dose 1 mg/kg, route intravenous; settings: in vivo; method in brief: as §1
[11] = Cmax in Swiss albino mouse at 1 mg/kg, iv; assay type: ADME, organism-based; design: dose 1 mg/kg, route intravenous; settings: in vivo; method in brief: as §1
[12] = AUClast in Swiss albino mouse at 1 mg/kg, iv; assay type: ADME, organism-based; design: dose 1 mg/kg, route intravenous, time 0 - last; settings: plasma; method in brief: as §1
[13] = Volume of distribution at steady state in Swiss albino mouse at 1 mg/kg, iv; assay type: ADME, organism-based; design: dose 1 mg/kg, route intravenous; settings: in vivo, read-out: Vdss; method in brief: as §1
[14] = Clearance in Swiss albino mouse at 1 mg/kg, iv; assay type: ADME, organism-based; design: dose 1 mg/kg, route intravenous; settings: in vivo; method in brief: as §1
[15] = Tmax in Swiss albino mouse at 10 mg/kg, po; assay type: ADME, organism-based; design: dose 10 mg/kg, route oral; settings: in vivo; method in brief: as §1
[16] = Cmax in Swiss albino mouse at 10 mg/kg, po; assay type: ADME, organism-based; design: dose 10 mg/kg, route oral; settings: in vivo; method in brief: as §1
[17] = AUClast in Swiss albino mouse at 10 mg/kg, po; assay type: ADME, organism-based; design: time 0 - last, dose 10 mg/kg, route oral; settings: plasma; method in brief: as §1
Mus musculus [18] = test: Oral bioavailability in Swiss albino mouse at 10 mg/kg; assay type: ADME, organism-based; settings: in vivo; method in brief: as §1
[19] = biological target: NT-3 growth factor receptor (Homo sapiens, UniProt Q16288); test: Inhibition of TRKC (unknown origin) by Off-chip Mobility Shift Assay
Method in brief: (§2)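 Kinase panel run in duplicate using a microcapillary electrophoresis (mobility shift) assay. Screening concentration was 100 nM. IC50 values were then determined at each kinase's ATP Km.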

[20] = biological target: STE20-like serine/threonine-protein kinase (Homo sapiens, UniProt Q9H2G2); test: Inhibition of SLK (unknown origin) by Off-chip Mobility Shift Assay; method in brief: as §2
[21] = biological target: T1, NUAK family SNF1-like kinase 1 (Homo sapiens, UniProt O60285); test: Inhibition of Nuak1 (unknown origin) by Off-chip Mobility Shift Assay; method in brief: as §2
T1 sequence (O60285 whole entry): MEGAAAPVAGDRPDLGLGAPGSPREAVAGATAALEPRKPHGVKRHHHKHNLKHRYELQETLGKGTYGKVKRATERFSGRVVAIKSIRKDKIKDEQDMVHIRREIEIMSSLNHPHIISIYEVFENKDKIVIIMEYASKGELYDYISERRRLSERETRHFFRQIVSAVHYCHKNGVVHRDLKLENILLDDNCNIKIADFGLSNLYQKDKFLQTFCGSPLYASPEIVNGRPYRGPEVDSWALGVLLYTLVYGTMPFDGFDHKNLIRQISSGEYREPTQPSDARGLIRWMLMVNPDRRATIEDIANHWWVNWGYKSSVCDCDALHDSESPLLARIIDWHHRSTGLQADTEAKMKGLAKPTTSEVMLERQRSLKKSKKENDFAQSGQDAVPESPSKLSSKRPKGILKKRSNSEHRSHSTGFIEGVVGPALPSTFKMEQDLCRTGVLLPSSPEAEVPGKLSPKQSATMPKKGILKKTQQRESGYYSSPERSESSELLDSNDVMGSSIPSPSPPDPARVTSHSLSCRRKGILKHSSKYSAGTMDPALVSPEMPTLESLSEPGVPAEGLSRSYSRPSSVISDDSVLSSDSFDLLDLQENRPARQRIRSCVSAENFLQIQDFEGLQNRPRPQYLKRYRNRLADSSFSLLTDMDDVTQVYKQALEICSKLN

[22] = biological target: Mast/stem cell growth factor receptor Kit (Homo sapiens, UniProt P10721); test: Inhibition of Kit (unknown origin) by Off-chip Mobility Shift Assay; method in brief: as §2
[23] = biological target: Hepatocyte growth factor receptor (Homo sapiens, UniProt P08581); test: Inhibition of Met (unknown origin) by Off-chip Mobility Shift Assay; method in brief: as §2
697 = test: Inhibition of Mer phosphorylation in human 697 cells xenografted in NOD.Cg-Prkdcscid Il2rgtm1Wjl/SzJ mouse at 3 mg/kg, po administered as single dose measured after 30 mins post dose by densitometry relative to control; assay type: functional; settings: Mus musculus, 697, 0.5 h
Method in brief: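 NSG mice received 2 × 10^6 697 B-ALL cells by tail-vein injection, with 14 days for engraftment. A single 3 mg/kg dose or saline vehicle (10 mL/kg) was given by oral gavage, and femurs were taken 30 min later. Marrow cells were held 10 min at room temperature in RPMI with 20% FBS and 240 μM pervanadate. Mer was then immunoprecipitated and p-Mer/total Mer quantified by Western densitometry; n = 6.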

[24] = Plasma concentration in human 697 cells xenografted NOD.Cg-Prkdcscid Il2rgtm1Wjl/SzJ mouse at 3 mg/kg, po administered as single dose measured after 30 mins post dose; assay type: ADME, organism-based; design: dose 3 mg/kg, route oral
[25] = Plasma protein binding in human 697 cells xenografted NOD.Cg-Prkdcscid Il2rgtm1Wjl/SzJ mouse at 3 mg/kg, po administered as single dose measured after 30 mins post dose; assay type: ADME, organism-based; design: dose 3 mg/kg, route oral; settings: read-out: PPB (converted)
Method in brief: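 Plasma protein binding was measured in mice, n = 3.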

Plasma = test: Fraction unbound in plasma of human 697 cells xenografted NOD.Cg-Prkdcscid Il2rgtm1Wjl/SzJ mouse at 3 mg/kg, po administered as single dose measured after 30 mins post dose; assay type: ADME, organism-based; design: dose 3 mg/kg, route oral; settings: in vivo, 0.5 h
[26] = Kinetic solubility of the compound in normal saline at pH 7.4; assay type: physicochemical; settings: buffer
[27] = biological target: T2, Tyrosine-protein kinase Mer (Homo sapiens) (UniProt Q12866); settings: A549, 50 to 300 nM
T2 sequence (whole entry): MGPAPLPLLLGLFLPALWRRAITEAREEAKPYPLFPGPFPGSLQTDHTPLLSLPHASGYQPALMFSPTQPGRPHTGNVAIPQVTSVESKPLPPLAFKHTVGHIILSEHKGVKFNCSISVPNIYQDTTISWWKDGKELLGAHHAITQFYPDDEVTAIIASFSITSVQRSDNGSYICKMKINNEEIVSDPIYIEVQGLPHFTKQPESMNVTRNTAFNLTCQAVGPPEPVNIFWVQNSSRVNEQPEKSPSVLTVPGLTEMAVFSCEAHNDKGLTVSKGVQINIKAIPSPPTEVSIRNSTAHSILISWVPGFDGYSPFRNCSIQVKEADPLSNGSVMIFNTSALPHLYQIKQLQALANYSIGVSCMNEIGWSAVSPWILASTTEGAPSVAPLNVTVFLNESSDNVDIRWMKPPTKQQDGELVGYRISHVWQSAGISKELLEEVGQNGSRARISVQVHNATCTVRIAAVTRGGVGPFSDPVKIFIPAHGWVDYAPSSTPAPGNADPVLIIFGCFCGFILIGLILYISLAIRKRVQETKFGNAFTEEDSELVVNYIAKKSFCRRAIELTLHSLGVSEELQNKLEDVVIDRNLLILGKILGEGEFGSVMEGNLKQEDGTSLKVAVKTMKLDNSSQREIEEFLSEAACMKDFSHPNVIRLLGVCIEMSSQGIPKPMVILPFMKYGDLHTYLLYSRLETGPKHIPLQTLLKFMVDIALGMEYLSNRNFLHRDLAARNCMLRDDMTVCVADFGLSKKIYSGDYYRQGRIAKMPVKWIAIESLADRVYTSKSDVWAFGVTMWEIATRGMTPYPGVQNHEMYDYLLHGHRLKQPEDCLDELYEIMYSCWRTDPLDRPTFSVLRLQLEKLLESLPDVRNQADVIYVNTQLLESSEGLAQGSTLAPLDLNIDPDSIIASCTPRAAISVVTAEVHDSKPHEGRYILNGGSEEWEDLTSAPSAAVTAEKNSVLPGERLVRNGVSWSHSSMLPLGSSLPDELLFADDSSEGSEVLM

[28] = biological target: Receptor-type tyrosine-protein kinase FLT3 (Homo sapiens) (UniProt P36888); settings: MOLM-14, 10 to 50 nM
Sequence of Receptor-type tyrosine-protein kinase FLT3 (Homo sapiens) (P36888 whole entry): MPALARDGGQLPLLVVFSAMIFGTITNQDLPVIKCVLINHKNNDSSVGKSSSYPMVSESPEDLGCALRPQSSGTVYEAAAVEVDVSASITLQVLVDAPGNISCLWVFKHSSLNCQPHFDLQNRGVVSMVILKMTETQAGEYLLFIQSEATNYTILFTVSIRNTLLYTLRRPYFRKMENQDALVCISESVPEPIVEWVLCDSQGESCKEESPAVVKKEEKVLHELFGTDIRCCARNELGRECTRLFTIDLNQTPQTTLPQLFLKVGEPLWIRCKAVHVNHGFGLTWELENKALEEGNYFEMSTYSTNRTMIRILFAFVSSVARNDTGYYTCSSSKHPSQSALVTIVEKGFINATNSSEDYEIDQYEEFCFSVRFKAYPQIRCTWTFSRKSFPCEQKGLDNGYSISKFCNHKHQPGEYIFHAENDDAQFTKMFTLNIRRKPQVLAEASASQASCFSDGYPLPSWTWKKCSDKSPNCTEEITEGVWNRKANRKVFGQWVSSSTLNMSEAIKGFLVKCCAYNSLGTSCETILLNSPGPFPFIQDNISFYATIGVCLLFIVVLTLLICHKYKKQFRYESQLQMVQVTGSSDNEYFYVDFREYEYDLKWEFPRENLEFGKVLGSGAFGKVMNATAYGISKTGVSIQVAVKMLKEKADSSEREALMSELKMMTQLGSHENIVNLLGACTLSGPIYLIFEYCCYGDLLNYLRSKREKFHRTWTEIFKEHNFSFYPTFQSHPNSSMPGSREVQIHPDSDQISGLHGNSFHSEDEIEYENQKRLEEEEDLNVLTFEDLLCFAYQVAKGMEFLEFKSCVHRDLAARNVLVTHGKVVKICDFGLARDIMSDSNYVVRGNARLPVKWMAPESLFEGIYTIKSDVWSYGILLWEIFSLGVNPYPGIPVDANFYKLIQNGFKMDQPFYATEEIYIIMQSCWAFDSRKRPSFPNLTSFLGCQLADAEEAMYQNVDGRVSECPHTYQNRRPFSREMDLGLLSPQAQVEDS

Sequence of STE20-like serine/threonine-protein kinase (Q9H2G2 whole entry): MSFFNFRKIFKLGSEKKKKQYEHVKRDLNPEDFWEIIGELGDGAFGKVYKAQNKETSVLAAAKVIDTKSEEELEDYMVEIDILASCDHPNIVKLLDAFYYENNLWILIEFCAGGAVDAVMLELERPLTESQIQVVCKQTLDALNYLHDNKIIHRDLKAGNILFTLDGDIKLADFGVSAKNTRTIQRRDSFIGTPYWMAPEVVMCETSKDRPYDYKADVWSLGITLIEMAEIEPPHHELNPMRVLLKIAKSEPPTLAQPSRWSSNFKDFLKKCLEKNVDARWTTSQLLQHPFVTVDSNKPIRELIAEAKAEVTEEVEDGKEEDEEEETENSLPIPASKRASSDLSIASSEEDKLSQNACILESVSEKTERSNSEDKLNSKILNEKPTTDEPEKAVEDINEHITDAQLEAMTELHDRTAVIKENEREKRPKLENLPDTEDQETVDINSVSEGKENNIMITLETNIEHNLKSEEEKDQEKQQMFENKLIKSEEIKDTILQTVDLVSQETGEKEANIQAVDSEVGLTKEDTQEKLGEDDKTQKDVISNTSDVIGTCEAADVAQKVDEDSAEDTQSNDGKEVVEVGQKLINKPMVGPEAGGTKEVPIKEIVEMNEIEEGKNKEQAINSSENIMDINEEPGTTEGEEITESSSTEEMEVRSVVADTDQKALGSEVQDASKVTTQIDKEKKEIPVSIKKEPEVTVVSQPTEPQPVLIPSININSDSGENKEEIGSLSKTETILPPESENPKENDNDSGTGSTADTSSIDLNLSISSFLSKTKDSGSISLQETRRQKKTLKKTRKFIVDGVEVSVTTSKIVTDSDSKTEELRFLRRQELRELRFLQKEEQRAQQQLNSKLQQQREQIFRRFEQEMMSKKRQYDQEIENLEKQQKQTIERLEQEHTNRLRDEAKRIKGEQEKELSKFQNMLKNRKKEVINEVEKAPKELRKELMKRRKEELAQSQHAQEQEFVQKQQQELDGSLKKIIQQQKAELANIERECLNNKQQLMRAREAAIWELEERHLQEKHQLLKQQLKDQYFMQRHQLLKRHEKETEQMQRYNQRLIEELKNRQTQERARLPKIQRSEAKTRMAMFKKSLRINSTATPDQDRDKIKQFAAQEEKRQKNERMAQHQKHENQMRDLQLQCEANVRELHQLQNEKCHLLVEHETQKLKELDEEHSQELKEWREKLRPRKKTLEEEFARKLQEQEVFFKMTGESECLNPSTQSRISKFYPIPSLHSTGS
Sequence of Hepatocyte growth factor receptor (P08581 whole entry): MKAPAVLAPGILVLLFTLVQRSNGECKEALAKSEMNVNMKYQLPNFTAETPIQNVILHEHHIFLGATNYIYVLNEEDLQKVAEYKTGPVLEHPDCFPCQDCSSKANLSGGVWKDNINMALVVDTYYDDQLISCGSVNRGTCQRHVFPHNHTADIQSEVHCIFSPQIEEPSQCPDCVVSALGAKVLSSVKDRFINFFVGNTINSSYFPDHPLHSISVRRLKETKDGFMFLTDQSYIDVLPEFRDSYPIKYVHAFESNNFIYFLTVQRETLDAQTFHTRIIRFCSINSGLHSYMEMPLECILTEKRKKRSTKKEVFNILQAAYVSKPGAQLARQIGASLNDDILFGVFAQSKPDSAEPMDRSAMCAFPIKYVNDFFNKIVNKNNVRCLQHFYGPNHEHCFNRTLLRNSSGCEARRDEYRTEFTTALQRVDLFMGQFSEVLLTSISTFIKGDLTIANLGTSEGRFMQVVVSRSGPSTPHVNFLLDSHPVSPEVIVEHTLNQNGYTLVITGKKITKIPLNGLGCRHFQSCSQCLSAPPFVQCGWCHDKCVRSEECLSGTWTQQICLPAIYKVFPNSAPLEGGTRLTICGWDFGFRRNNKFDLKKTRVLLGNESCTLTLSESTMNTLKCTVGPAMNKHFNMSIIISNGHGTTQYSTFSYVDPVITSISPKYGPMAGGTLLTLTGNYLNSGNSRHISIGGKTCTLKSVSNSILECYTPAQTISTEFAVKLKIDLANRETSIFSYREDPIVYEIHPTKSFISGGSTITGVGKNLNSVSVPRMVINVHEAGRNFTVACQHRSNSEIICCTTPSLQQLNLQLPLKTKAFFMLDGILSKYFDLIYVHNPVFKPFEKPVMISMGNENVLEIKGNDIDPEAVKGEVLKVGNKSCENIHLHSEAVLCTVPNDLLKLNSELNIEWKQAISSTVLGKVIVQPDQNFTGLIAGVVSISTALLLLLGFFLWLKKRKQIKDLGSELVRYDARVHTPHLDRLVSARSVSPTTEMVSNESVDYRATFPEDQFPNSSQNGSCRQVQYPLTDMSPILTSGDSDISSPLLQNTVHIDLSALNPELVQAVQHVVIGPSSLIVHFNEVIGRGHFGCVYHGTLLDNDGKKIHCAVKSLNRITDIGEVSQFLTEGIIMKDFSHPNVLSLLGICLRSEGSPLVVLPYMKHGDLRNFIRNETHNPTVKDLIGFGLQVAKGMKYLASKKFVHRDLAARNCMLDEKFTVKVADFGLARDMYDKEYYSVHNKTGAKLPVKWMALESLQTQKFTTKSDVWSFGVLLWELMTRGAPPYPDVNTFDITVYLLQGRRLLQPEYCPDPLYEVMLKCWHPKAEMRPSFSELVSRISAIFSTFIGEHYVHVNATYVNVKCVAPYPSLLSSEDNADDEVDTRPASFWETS
Sequence of NT-3 growth factor receptor (Q16288 whole entry): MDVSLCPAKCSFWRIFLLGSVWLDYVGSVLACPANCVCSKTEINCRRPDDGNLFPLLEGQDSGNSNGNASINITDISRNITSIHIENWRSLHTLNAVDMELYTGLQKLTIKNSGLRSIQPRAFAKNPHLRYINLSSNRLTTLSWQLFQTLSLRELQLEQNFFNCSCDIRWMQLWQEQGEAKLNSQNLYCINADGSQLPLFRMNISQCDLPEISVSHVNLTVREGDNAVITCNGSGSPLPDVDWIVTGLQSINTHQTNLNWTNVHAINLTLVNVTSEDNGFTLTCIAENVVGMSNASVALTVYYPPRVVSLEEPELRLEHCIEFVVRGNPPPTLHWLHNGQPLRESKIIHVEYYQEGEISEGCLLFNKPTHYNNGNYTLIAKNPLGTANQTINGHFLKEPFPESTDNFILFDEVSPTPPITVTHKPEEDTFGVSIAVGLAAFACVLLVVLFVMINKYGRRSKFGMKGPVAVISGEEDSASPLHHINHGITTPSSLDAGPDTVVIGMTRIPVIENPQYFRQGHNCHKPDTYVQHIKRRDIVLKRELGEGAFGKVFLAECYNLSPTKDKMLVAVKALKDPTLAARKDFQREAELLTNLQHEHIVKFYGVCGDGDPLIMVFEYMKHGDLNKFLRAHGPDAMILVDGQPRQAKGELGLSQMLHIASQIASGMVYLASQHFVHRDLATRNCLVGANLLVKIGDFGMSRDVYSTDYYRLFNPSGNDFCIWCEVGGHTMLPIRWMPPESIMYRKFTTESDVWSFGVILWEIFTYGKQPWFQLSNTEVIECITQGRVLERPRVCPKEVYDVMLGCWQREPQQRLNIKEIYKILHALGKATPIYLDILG

Row | Structure (SMILES) | half-life [1] [min] | Cmax [2] [nM] | AUC(0-t) [3] [µM·h] | Vd [4] [L/kg] | clearance [5] [mL/min/kg] | Tmax [6] [min] | Cmax [7] [nM] | AUC(0-t) [8] [µM·h] | F (Mus musculus [9]) [%] | further results
1 | CCCCNc1ncc2c(-c3ccc(S(=O)(=O)N4CCOCC4)cc3)nn([C@H]3CC[C@H](O)CC3)c2n1 | 138 | 16000 | 3.3 | 0.43 | 30 | 30 | 13 | 0.01 | 0.3 | –
2 | CN1CCN(S(=O)(=O)c2ccc(-c3cn([C@H]4CC[C@H](O)CC4)c4nc(NCCC5CC5)ncc34)c(F)c2)CC1 | 72 | 1200 | 1 | 5.3 | 76 | 15 | 420 | 0.69 | 67 | –
3 | CCCCNc1ncc2c(-c3ccc(S(=O)(=O)N4CCN(C)CC4)c(F)c3)cn([C@H]3CC[C@H](O)CC3)c2n1 | – | – | – | – | – | – | – | – | – | half-life [10]: 48 min; Cmax [11]: 400 nM; AUC(0-t) [12]: 0.27 µM·h; Vd [13]: 5.5 L/kg; clearance [14]: 103 mL/min/kg; Tmax [15]: 15 min; Cmax [16]: 390 nM; AUC(0-t) [17]: 0.66 µM·h; F (Mus musculus [18]): 25%
4 | CCCCNc1ncc2c(-c3ccc(CN4CCN(C)CC4)cc3)cn([C@H]3CC[C@H](O)CC3)c2n1.Cl | – | – | – | – | – | – | – | – | – | Kinetic_solubility [26]: 38 µg/mL
5 | CCCCNc1ncc2c(-c3ccc(S(=O)(=O)N4CCOCC4)cc3)cn([C@H]3CC[C@H](O)CC3)c2n1 | 13.8 | 7900 | 1.4 | 0.78 | 70 | 15 | 160 | 0.12 | 8.4 | –
6 | CCCCNc1ncc2c(-c3ccc(CN4CCN(C)CC4)cc3)cn([C@H]3CC[C@H](O)CC3)c2n1 [listing 2 of 2 here] | – | – | – | – | – | – | – | – | – | inhibition [27]: Active; inhibition [28]: Active

Continued, in another order:

Row | half-life [1] [min] | Cmax [2] [nM] | AUC(0-t) [3] [µM·h] | Vd [4] [L/kg] | clearance [5] [mL/min/kg] | Tmax [6] [min] | Cmax [7] [nM] | AUC(0-t) [8] [µM·h] | F (Mus musculus [9]) [%] | Structure (SMILES) | further results
7 | 228 | 4100 | 9.2 | 2.3 | 9.2 | 30 | 1600 | 9.2 | 100 | CCCCNc1ncc2c(-c3ccc(CN4CCN(C)CC4)cc3)cn([C@H]3CC[C@H](O)CC3)c2n1 [listing 1 of 2 here] | IC50 [19]: 4.38 nM; IC50 [20]: 6.14 nM; IC50 [21]: 7.97 nM; IC50 [22]: 8.18 nM; IC50 [23]: 364 nM; inhibition in vivo at 3 mg/kg 697: > 90%; concentration at 0.5 h [24]: 1600 nM; fraction unbound at 0.5 h [25]: 0.014; Cp(f) (Plasma): 22 nM
8 | 264 | 6500 | 12 | 2 | 7.2 | 60 | 1300 | 9 | 78 | CN1CCN(Cc2ccc(-c3cn([C@H]4CC[C@H](O)CC4)c4nc(NCCC5CC5)ncc34)cc2)CC1 | –

Reference: ChEMBL document CHEMBL3351548, “UNC2025, a potent and orally bioavailable MER/FLT3 dual inhibitor” (J Med Chem, 2014)
